Test results reported in ChEMBL document CHEMBL2169868, “Flavone-based novel antidiabetic and antidyslipidemic agents” (J Med Chem, 2012).

Experiments:
Mus musculus [1] = assay: Antidiabetic activity in diabetic C57BL/KsJ db/db mouse model assessed as reduction in postprandial glucose level in hyperglycemia at 25 mg/kg, po measured 2 hrs post dose; type: functional; parameters: scale not given: the % may be the effect or the level left
Summary of the method: (§1)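 db/db mice (C57BL/KsJ, 12−18 weeks, 40−50 g; selected by glucose 200−350 mg/dL) dosed orally daily for 10 consecutive days at 1, 3, 10, 25 or 50 mg/kg; postprandial blood glucose profile recorded on day 6 with food access interrupted; mean % change versus vehicle in 5 animals per group; Student t test.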

Mus musculus [2] = assay: Antidiabetic activity in diabetic C57BL/KsJ db/db mouse model assessed as reduction in postprandial glucose level in hyperglycemia at 3 mg/kg, po measured 2 hrs post dose; type: functional; parameters: scale not given: the % may be the effect or the level left; summary of the method: as §1
Syrian golden hamster [3] = assay: Antidyslipidemic activity in high fructose and high-fat diet fed dyslipidemic Syrian golden hamster model assessed as reduction in NEFA level at 30 mg/kg/day, po for 7 day, po; type: functional, Mesocricetus auratus; parameters: scale not given: the % may be the effect or the level left
Summary of the method: (§2)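 Syrian golden hamsters fed high-fructose high-fat diet; oral dosing in 1% gum acacia at 10, 30, 100 mg/kg (or 25 mg/kg) for 7 days, sham control given vehicle; plasma TG, cholesterol, LDL-C, HDL-C, glycerol and NEFA (kits), lipoprotein lipase activity and body weight; % change versus HFD control, six hamsters per group.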

Mus musculus [4] = assay: Antidiabetic activity in diabetic C57BL/KsJ db/db mouse model assessed as improvement in glucose tolerance in hyperglycemia at 3 mg/kg, po measured 2 hrs post dose; type: functional
Syrian golden hamster [5] = assay: Antidyslipidemic activity in high fructose and high-fat diet fed dyslipidemic Syrian golden hamster model assessed as reduction in triglyceride level at 10 mg/kg/day, po for 7 day, po; type: functional, Mesocricetus auratus; parameters: scale not given: the % may be the effect or the level left; summary of the method: as §2
[6] = Mean residence time in Sprague-Dawley rat at 25 mg/kg, po by LC-MS/MS method; type: ADME, organism-based; parameters: dose 25 mg/kg, route oral; settings: in vivo
Summary of the method: (§3)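 Male Sprague−Dawley rats given a single 25 mg/kg oral dose (aqueous 0.5% methyl cellulose suspension for one compound). Blood drawn from 0.08 to 48 h. LC-MS/MS, linear range 0.78−400 ng/mL.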

Rattus norvegicus [7] = assay: AUC in Sprague-Dawley rat at 2.5 mg/kg, iv by LC-MS/MS method; settings: in vivo
Syrian golden hamster [8] = assay: Antidyslipidemic activity in high fructose and high-fat diet fed dyslipidemic Syrian golden hamster model assessed as increase in HDL-cholesterol level at 10 to 100 mg/kg/day for 7 days; type: functional, organism-based; settings: Mesocricetus auratus; summary of the method: as §2
Syrian golden hamster [9] = assay: Antidyslipidemic activity in high fructose and high-fat diet fed dyslipidemic Syrian golden hamster model assessed as increase in lipoprotein lipase level at 30 mg/kg/day, po for 7 day, po; type: functional, Mesocricetus auratus; summary of the method: as §2
Syrian golden hamster [10] = assay: Antidyslipidemic activity in high fructose and high-fat diet fed dyslipidemic Syrian golden hamster model assessed as reduction in LDL-cholesterol level at 100 mg/kg/day, po for 7 days; type: functional, Mesocricetus auratus; parameters: scale not given: the % may be the effect or the level left; summary of the method: as §2
Syrian golden hamster [11] = assay: Antidyslipidemic activity in high fructose and high-fat diet fed dyslipidemic Syrian golden hamster model assessed as increase in lipoprotein lipase level at 100 mg/kg/day, po for 7 days; type: functional, Mesocricetus auratus; summary of the method: as §2
Syrian golden hamster [12] = assay: Antidyslipidemic activity in high fructose and high-fat diet fed dyslipidemic Syrian golden hamster model assessed as reduction in cholesterol level at 10 mg/kg/day, po for 7 day, po; type: functional, Mesocricetus auratus; parameters: scale not given: the % may be the effect or the level left; summary of the method: as §2
Mus musculus [13] = assay: Antidiabetic activity in po dosed diabetic C57BL/KsJ db/db mouse model assessed as reduction in postprandial glucose level in hyperglycemia measured 2 hrs post dose; type: functional; summary of the method: as §1
Syrian golden hamster [14] = assay: Antidyslipidemic activity in high fructose and high-fat diet fed dyslipidemic Syrian golden hamster model assessed as reduction in cholesterol level at 10 to 100 mg/kg/day for 7 days; type: functional, organism-based; settings: Mesocricetus auratus; summary of the method: as §2
Syrian golden hamster [15] = assay: Antidyslipidemic activity in high fructose and high-fat diet fed dyslipidemic Syrian golden hamster model assessed as reduction in cholesterol level at 30 mg/kg/day, po for 7 day, po; type: functional, Mesocricetus auratus; parameters: scale not given: the % may be the effect or the level left
Syrian golden hamster [16] = assay: Antidyslipidemic activity in high fructose and high-fat diet fed dyslipidemic Syrian golden hamster model assessed as increase in HDL-cholesterol level at 25 mg/kg/day for 7 days; type: functional, Mesocricetus auratus
Syrian golden hamster [17] = assay: Antidyslipidemic activity in high fructose and high-fat diet fed dyslipidemic Syrian golden hamster model assessed as increase in HDL-cholesterol level at 100 mg/kg/day, po for 7 days; type: functional, Mesocricetus auratus; summary of the method: as §2
[18] = Elimination half life in Sprague-Dawley rat at 2.5 mg/kg, iv by LC-MS/MS method; type: ADME, organism-based; parameters: dose 2.5 mg/kg, route intravenous; settings: in vivo, read-out: beta t1/2 (converted)
Summary of the method: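 Male Sprague−Dawley rats given a single 2.5 mg/kg iv dose; one formulation was DMF/PG/water (2:4:4), 0.2 μ filtered. Blood drawn from 0.08 to 48 h. Plasma assayed by LC-MS/MS with linear range 0.78−400 ng/mL.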

Syrian golden hamster [19] = assay: Antidyslipidemic activity in high fructose and high-fat diet fed dyslipidemic Syrian golden hamster model assessed as reduction in NEFA level at 10 mg/kg/day, po for 7 day, po; type: functional, Mesocricetus auratus; parameters: scale not given: the % may be the effect or the level left; summary of the method: as §2
Syrian golden hamster [20] = assay: Antidyslipidemic activity in high fructose and high-fat diet fed dyslipidemic Syrian golden hamster model assessed as reduction in glycerol level at 30 mg/kg/day, po for 7 day, po; type: functional, Mesocricetus auratus; parameters: scale not given: the % may be the effect or the level left; summary of the method: as §2
Mus musculus [21] = assay: Antihyperglycemic activity in diabetic C57BL/KsJ db/db mouse model assessed as improvement in glucose tolerance in hyperglycemia at 25 mg/kg, po qd for 10 days; type: functional
Summary of the method: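 Male/female C57BL/KsJ db/db mice, 12−18 weeks, 40−50 g, selected for glucose 200−350 mg/dL. Oral dosing daily for 10 days. OGTT on day 10 after an overnight fast: compound at −30 min, then 3 g/kg oral glucose at 0 min. Glucose read at 30, 60, 90 and 120 min. AUC taken versus vehicle, 5 mice per group.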

Rattus norvegicus [22] = assay: Volume of distribution in Sprague-Dawley rat at 25 mg/kg, po by LC-MS/MS method; type: ADME, organism-based; parameters: dose 25 mg/kg, route oral; settings: in vivo; summary of the method: as §3
Mus musculus [23] = assay: Antihyperglycemic activity in diabetic C57BL/KsJ db/db mouse model assessed as reduction in plasma insulin level in hyperglycemia at 25 mg/kg, po qd for 10 days; type: functional; parameters: scale not given: the % may be the effect or the level left
Summary of the method: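 db/db mice dosed orally every day for 10 days. On day 11, retro-orbital blood was drawn and plasma insulin measured. Mean % change versus vehicle-treated control, 5 mice per group; Student t test.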

Syrian golden hamster [24] = assay: Antidyslipidemic activity in high fructose and high-fat diet fed dyslipidemic Syrian golden hamster model assessed as reduction in LDL-cholesterol level at 30 mg/kg/day, po for 7 day, po; type: functional, Mesocricetus auratus; parameters: scale not given: the % may be the effect or the level left; summary of the method: as §2
Mus musculus [25] = assay: Antidyslipidemic activity in diabetic C57BL/KsJ db/db mouse model assessed as reduction in plasma cholesterol level at 25 mg/kg, po qd for 10 days; type: functional; parameters: scale not given: the % may be the effect or the level left
Summary of the method: (§4)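 db/db mice (blood glucose 200−350, TG 170−250, cholesterol 170−250, HDL-C 32−40 mg/dL) dosed orally at 25 mg/kg daily for 10 days; retro-orbital blood taken on day 11 for plasma TG, cholesterol and HDL-C (and HDL-C/CHOL ratio); mean % change versus vehicle control, 5 mice per group; Student t test.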

Mus musculus [26] = assay: Antidiabetic activity in diabetic C57BL/KsJ db/db mouse model assessed as reduction in postprandial glucose level in hyperglycemia at 10 mg/kg, po measured 2 hrs post dose; type: functional; parameters: scale not given: the % may be the effect or the level left; summary of the method: as §1
Mus musculus [27] = assay: Antidyslipidemic activity in diabetic C57BL/KsJ db/db mouse model assessed as increase in plasma HDL-cholesterol level at 25 mg/kg, po qd for 10 days; type: functional; summary of the method: as §4

## CC(C)(C)NC[C@H](O)COc1ccc2c(=O)cc(-c3cc(OCc4ccccc4)cc(OCc4ccccc4)c3)oc2c1
Mus musculus [1]
  Activity: 38.3%
Mus musculus [2]
  Activity: 22.1%
Syrian golden hamster [3]
  Activity: 26.3%
Mus musculus [4]
  Activity: 35.1%
Syrian golden hamster [5]
  Activity: 21.2%
[6]
  MRT: 30.3 h
Rattus norvegicus [7]
  AUC: 666 ng·h/mL
Syrian golden hamster [8]
  Activity: Dose-dependent effect
Syrian golden hamster [9]
  Activity: 31.2%
Syrian golden hamster [10]
  Activity: 68.4%
Syrian golden hamster [11]
  Activity: 69.7%
Syrian golden hamster [12]
  Activity: 13.8%
Mus musculus [13]
  ED50: 1.72 mg/kg
Syrian golden hamster [14]
  Activity: Dose-dependent effect
Syrian golden hamster [15]
  Activity: 27.2%
Syrian golden hamster [16]
  Activity: 20.5%
Syrian golden hamster [17]
  Activity: 27.9%
[18]
  half-life: 10.1 h
Syrian golden hamster [19]
  Activity: 13.1%
Syrian golden hamster [20]
  Activity: 25.7%
Mus musculus [21]
  Activity: 38.8%
Rattus norvegicus [22]
  Vd: 107.41 L/kg
Mus musculus [23]
  Activity: 53.4%
Syrian golden hamster [24]
  Activity: 34.6%
Mus musculus [25]
  Activity: 30.7%
Mus musculus [26]
  Activity: 28.8%
Mus musculus [27]
  Activity: 33.2%
